Bioassay records: PubChem, Broad Institute
Compounds with a hit are over-represented: about 3.6% of the library has one in this group of screens.
CSC inhib – blocks cancer stem cells; AID 2717; cancer stem cell-like cells viability, luminescence; inhibition, % at 7.5 µM; 300,000 compounds, 1.1% hits; in the data active = inhibition above about 75%; inconclusive = no clear call, values can overlap the other calls; tested in HMLE shEcad cells
HIF activator – HIF pathway transcriptional activation | activation, % at 7.5 µM (by protocol) | 300,000 compounds, 0.32% hits | U2OS HRE-luciferase reporter, luminescence; normalized: DMSO 0%, desferrioxamine 100%;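 active = mean activation of at least 10% of the iron chelator positive control signal, with at least half of replicates also reaching 10%; inconclusive = mean and replicate majority disagree about reaching 10%; inactive = mean and most replicates under 10%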
Beta cell apopt – blocks beta cell apoptosis | 300,000 compounds, 0.8% hits | protection from apoptosis, % (test concentration not listed) | INS-1E cytokine-induced death, ATP luminescence, 48 h; percent of positive-control rescue, neutral wells zero | AID 435005;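 active = Every replicate reaches about 75%, or at least half do and their mean reaches it too, limit read from the data; inconclusive = At least half of replicates reach the limit but their mean does not; inactive = Under half of replicates reach the limit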;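 also: higher means more ATP so stronger rescue from cytokine killing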
T cruzi inh – blocks replication of Trypanosoma cruzi; T. cruzi beta-gal in NIH3T3, luminescence, 90 h; inhibition, % (concentration not given with the values); 300,000 compounds, 1.4% hits; AID 1885;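 active = mean inhibition across valid replicates above about 55%, limit read from the data; inconclusive = mean below that limit but half or more replicates reach it; inactive = mean below it, under half of replicates reach it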;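 also: signal also drops with host cell toxicity which is not excluded here; higher percent means less beta-gal luminescence so fewer parasites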
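System: Mouse NIH/3T3 fibroblasts infected with β-gal-expressing T. cruzi Tulahuen C4 | Quantity: NIH/3T3 cells, 5,000 per well | Reagent: 5000 reporter trypomastigotes per well | Dosing: Compound pinned at 50 nL/well, DMSO | Schedule: 3 h host attachment, then at least 90 h co-culture | Detection: GalScreen luminescence, 60 min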
SKKanGAS inh – inhibitors of SKKanGAS S. pyogenes growth in kanamycin (SK-promoter or general growth effect). BacTiter-Glo, 6 h. inhibition, % at 7.5 µM. 300,000 compounds, 1.3% hits;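 active = mean replicate score, as percent of positive control median, at least 50; inconclusive = mean below 50 but one replicate at or above 50; inactive = mean and every replicate below 50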;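 also: strain carries kanamycin resistance gene driven by streptokinase promoter and grows in 40 µg/ml kanamycin; loss of luminescence reflects streptokinase promoter inhibition or plain growth inhibition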
PfHsp90 yeast 2 – reduces growth (ATP signal) of yeast expressing P. falciparum Hsp90; S. cerevisiae expressing PfHsp90, BacTiter-Glo ATP, 48 h; yeast lacking PDR1 and PDR3 efflux regulators; inhibition, % at 9.4 µM; 310,000 compounds, 0.32% hits; AID 504621;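 active = every replicate shows inhibition above about 80%, whatever the replicate mean, limit read from the data; inconclusive = mean inhibition reaches the set limit but some replicate falls short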
A number is an active result; i = inactive; ? = inconclusive; nt = no result shown.

SMILES	CSC inhib	HIF activator	Beta cell apopt	T cruzi inh	SKKanGAS inh	PfHsp90 yeast 2
Cc1cc(C(C)(C)CC(C)(C)C)ccc1OCCOCC[N+](C)(C)Cc1ccccc1	118	nt	100	nt	nt	113
Clc1ccc(-c2csc(N3CCc4ccccc4C3)n2)cc1	i	i	i	i	55.6	i
CC1CCCC(C)N1CCOc1cc(N)ccc1C#N (centres undefined)	nt	nt	nt	nt	nt	i
Cc1cc(C)c(C#N)c(SCC(=O)Nc2nonc2N)n1	i	i	i	i	i	i
N#C/C(=C/C=C/c1ccccc1)C(=O)Nc1ccccc1	i	i	i	69	i	i
NC(=O)C1(NC2CCCCC2)CCN(Cc2ccccc2)CC1	nt	nt	nt	nt	nt	i
O=C(c1ccc(F)cc1)c1cc2ccc(O)cc2oc1=O	i	i	i	i	65	i
O=C(Nc1ccc(Cl)c(Cl)c1)Nc1ccccc1NS(=O)(=O)c1cccs1	99	i	i	i	i	i
COc1ccccc1N1CCN(C(=O)c2cccc(S(=O)(=O)N3c4ccccc4CC3C)c2)CC1 (centres undefined)	nt	nt	nt	nt	nt	i
Cc1cc(OCC(=O)N(Cc2ccco2)c2c(N)n(Cc3ccccc3)c(=O)[nH]c2=O)ccc1Cl	nt	nt	i	nt	nt	i
O=C(Oc1cccc(/C=N/Nc2nc(N3CCOCC3)nc(N3CCOCC3)n2)c1)c1ccco1	i	i	i	i	i	i
O=C(NNC(=O)c1cc(Cl)ccc1O)c1ccc(NS(=O)(=O)c2cccs2)cc1	95	i	nt	i	i	i
O=C(NN=C1c2ccccc2-c2ccccc21)c1cccc(Br)c1	i	i	i	i	71.8	i
O=C(NC(=S)N1CCN(c2ccc(O)cc2)CC1)c1cccs1	i	i	i	i	i	i
Cc1ccc(C(=O)COC(=O)c2cn(-c3ccccc3)nc2-c2ccccc2)cc1[N+](=O)[O-]	?	i	99	i	i	i
CCCCCCSc1cccc(-c2nc3cc(C)ccn3c2NCc2ccccc2)c1	i	i	i	i	i	i
CCn1cc(C(=O)NCc2ccco2)c(=O)c2cc(S(=O)(=O)N3CCc4ccccc4C3)ccc21	i	i	i	55.7	i	i
CCSc1nnc(NC(=O)NC(CC)(C(F)(F)F)C(F)(F)F)s1	98.8	i	i	i	i	i
COc1cc(/C=N/Nc2nc(Nc3ccccc3)nc(-n3nc(C)cc3C)n2)cc(OC)c1OC	102.4	i	i	54.5	75.0	i
CCCCCCc1cc2cc(C(=O)Nc3ccc(OC)cc3)c(=O)oc2cc1O	i	i	i	i	i	i
CS(=O)(=O)N(CC(O)CON=C1c2ccccc2-c2ccccc21)c1ccc(F)cc1 (centres undefined)	nt	nt	nt	i	i	i
COc1ccccc1/C=C/C(=O)OCC(=O)NCc1ccc2c(c1)OCO2	i	nt	i	nt	nt	i
Cc1ccc(C)c(N2CCN(CCN3CCCCC3)CC2)c1	i	i	i	i	i	i
COc1ccc(NC(=S)NC(NC(=O)c2cccc(Cl)c2)C(Cl)(Cl)Cl)c([N+](=O)[O-])c1 (centres undefined)	nt	i	nt	72.8	i	i
Cc1ccc(C(=O)N2[C@@H]3CN(C)C(=O)[C@@]2(C)[C@H]2C(=O)N(C)C(=O)[C@@H]32)cc1	nt	nt	nt	nt	nt	i
SMILES	CSC inhib	HIF activator	Beta cell apopt	T cruzi inh	SKKanGAS inh	PfHsp90 yeast 2
C/C(=N\NC(=O)c1cc(C)oc1C)c1ccc2ccccc2c1	i	i	i	i	i	i
COc1cccc(C2NC(=S)NC3=C2CCc2ccccc23)c1 (centres undefined)	i	i	i	i	i	i
C/C(=N\Nc1cccc(Cl)c1)C1(C)N(O)C(C)(C)C(c2ccco2)=[N+]1[O-] (centres undefined)	84	i	i	i	i	i
Cc1ccc2c(cnn2C(=O)CCC(=O)NCc2cccc(Cl)c2)c1	i	i	i	i	i	i
O=C(NCc1ccncc1)C12CC3CC(CC(Cl)(C3)C1)C2	i	i	i	i	i	i
CCCn1c(NC(=O)c2ccccc2)nc2ccccc21	i	i	i	i	69	i
O=C(Nc1ccc(Cl)c(Cl)c1)Nc1nc(-c2ccccc2)cs1	i	i	i	64	i	nt
O=NN(CCc1ccncc1)c1ccc(OCc2ccccc2)cc1	i	i	99	72	i	i
CCn1cc(C(=O)NCc2ccco2)c(=O)c2cc(S(=O)(=O)N3CCC(C)CC3)ccc21	i	i	i	i	i	i
CN(C)C(CNC(=O)CSc1nc2sc3c(c2c(=O)n1C)CCCC3)c1ccccc1 (centres undefined)	i	nt	i	nt	nt	i
CN(C(=O)CSc1nncc2ccccc12)c1ccccc1	i	nt	i	nt	nt	nt
COC(=O)CSc1nnc(NC(=O)c2ccc3c(c2)OCO3)s1	i	i	nt	i	52	i
O=C1C=C(c2ccc(F)cc2OCc2ccccc2)C[C@@H](c2ccc3c(c2)OCO3)C1	i	nt	i	nt	nt	i
COc1cc(C(=O)NNC(=S)NC(=O)c2ccc(Cl)cc2)cc(OC)c1OC	i	i	i	70	93	i
COc1cccc(-n2c(SCC(=O)N3CCOCC3)nnc2-c2c[nH]c3ccccc23)c1	i	i	i	i	i	i
COc1cc([N+](=O)[O-])ccc1N1C(=O)C2C3C=CC(C4CC34)C2C1=O (centres undefined)	i	i	i	i	i	i
O=[N+]([O-])c1cc(C(F)(F)F)ccc1NCCNC(=S)Nc1ccc(Cl)cc1	106	i	i	?	73	i
CC(C)c1ccc2[nH]c3c(c2c1)CCC/C3=N\NC(=O)c1ccncc1	i	i	i	i	60.1	i
Cc1ccc(S(=O)(=O)c2ccccc2)cc1S	i	i	i	62	i	nt
CCN1CCN(Cc2ccc(NC(=O)c3ccc(C)c(NC(=O)c4nccn4C)c3)cc2C(F)(F)F)CC1	i	i	i	i	i	i
COC(=O)c1ccc(OC(=O)CS(=O)c2ccccc2[N+](=O)[O-])cc1 (centres undefined)	i	i	i	i	i	i
COc1ccc(CN2CCCC(C(=O)c3ccc(Cl)cc3)C2)cc1Cn1cccn1 (centres undefined)	i	i	i	64	i	nt
CC(=O)N(C)C1=C(N2CCOCC2)C(=O)c2ccccc2C1=O	nt	i	125.2	i	i	i
COc1ccc(/C=N/NC(=O)c2ccccc2O)cc1COc1ccccn1	i	i	i	i	i	i
